In ChEMBL document CHEMBL1152789, “Synthesis of 2-(5-((5-(4-chlorophenyl)furan-2-yl)methylene)-4-oxo-2-thioxothiazolidin-3-yl)acetic acid derivatives and evaluation of their cytotoxicity and induction of apoptosis in human leukemia cells” (Bioorg Med Chem, 2009):
Activity calls are given as the source filed them. The calls are words filed in the database; no cut-off is given here.

Experiments:
K562 [1] = assay: Cell cycle arrest in human K562 cells assessed as decline of G1 phase after 48 hrs by PI staining based flow cytometry; type: functional
How it was run: (§1)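 K562 cells, 0.75 × 10⁵ cells/ml, incubated at 37 °C with 10, 50 and 100 µM compound for 48 h, with a DMSO vehicle control. Cells were washed, fixed in 70% ethanol, RNase A treated, and stained with propidium iodide for half an hour before flow cytometry. At least 10,000 cells were acquired per sample, and G0/G1 (subG1), G1, S and G2/M fractions were read from the DNA histograms.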

K562 [2] = assay: Cell cycle arrest in human K562 cells assessed as accumulation at G0/G1 phase after 48 hrs by PI staining based flow cytometry; type: functional; how it was run: as §1
K562 [3] = assay: Cell cycle arrest in human K562 cells assessed as change in cell cycle pattern after 48 hrs by PI staining based flow cytometry; type: functional; how it was run: as §1
K562 [4] = assay: Cytotoxicity against human K562 cells after 72 hrs by MTT assay; type: functional, cell-based; details: K562, 72 h
How it was run: (§2)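 Log-phase cells (1 × 10⁴/well) were plated in triplicate in RPMI 1640 with 10% heat-inactivated FBS and penicillin/streptomycin, at 37 °C in 5% CO2. Cells were treated with 10, 100 or 250 µM compound and harvested at 48 and 72 h. MTT (5 mg/ml) was added at 37 °C, formazan was dissolved in DMF/SDS detergent, and A570 was read minus a medium blank. Viability is expressed as % of DMSO vehicle, and IC50 was estimated at 72 h.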

K562 [5] = assay: Cell cycle arrest in human K562 cells assessed as decline of G2/M phase after 48 hrs by PI staining based flow cytometry; type: functional; how it was run: as §1
K562 [6] = assay: Cytotoxicity against human K562 cells at >= 100 uM after 48 to 72 hrs by MTT assay; type: functional, cell-based; how it was run: as §2
REH [7] = assay: Cytotoxicity against human REH cells after 72 hrs by MTT assay; type: functional, cell-based; how it was run: as §2
REH [8] = assay: Cytotoxicity against human REH cells at >= 100 uM after 48 to 72 hrs by MTT assay; type: functional, cell-based; how it was run: as §2
K562 [9] = assay: Induction of apoptosis in human K562 cells assessed as chromosomal DNA fragmentation at 100 uM after 72 hrs by agarose gel electrophoresis; type: functional, cell-based
How it was run: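 K562 cells were cultured with 10, 50 or 100 µM compound for 72 h, with a DMSO lane as control. Genomic DNA was extracted, resuspended in TE buffer, and run on a 1% agarose gel at 30 V for 6 h. Laddering or smearing was viewed by ethidium bromide staining.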

| Compound | Activity (K562 [1]) | Activity (K562 [2]) | Activity (K562 [3]) | IC50 (K562 [4]) [µM] | Activity (K562 [5]) | Activity (K562 [6]) | IC50 (REH [7]) [µM] | Activity (REH [8]) | Activity (K562 [9]) |
| --- | --- | --- | --- | --- | --- | --- | --- | --- | --- |
| Cc1cccc(CNC(=O)CN2C(=O)/C(=C/c3ccc(-c4ccc(Cl)cc4)o3)SC2=S)c1 | Active | Active | Dose-dependent effect | 48 | Active | Active | 53 | Active |  |
| O=C(CN1C(=O)/C(=C/c2ccc(-c3ccc(Cl)cc3)o2)SC1=S)NCc1ccc(Br)cc1 |  |  |  | 68 |  | Active | 75 | Active |  |
| N#Cc1ccc(NC(=O)CN2C(=O)/C(=C/c3ccc(-c4ccc(Cl)cc4)o3)SC2=S)cc1 |  |  |  | 85 |  |  | 90 |  |  |
| CCCCCCNC(=O)CN1C(=O)/C(=C/c2ccc(-c3ccc(Cl)cc3)o2)SC1=S |  |  |  | 50 |  | Active | 55 | Active |  |
| COc1ccc(CNC(=O)CN2C(=O)/C(=C/c3ccc(-c4ccc(Cl)cc4)o3)SC2=S)cc1 | Active | Active | Dose-dependent effect | 40 | Active | Active | 44 | Active | Active |
| O=C(CN1C(=O)/C(=C/c2ccc(-c3ccc(Cl)cc3)o2)SC1=S)NCc1ccccc1Cl |  |  |  | 64 |  | Active | 70 | Active |  |
| O=C(CN1C(=O)/C(=C/c2ccc(-c3ccc(Cl)cc3)o2)SC1=S)Nc1nnn[nH]1 |  |  |  | 52 |  | Active | 50 | Active |  |
| Cc1ccc(CNC(=O)CN2C(=O)/C(=C/c3ccc(-c4ccc(Cl)cc4)o3)SC2=S)cc1 |  |  |  | 45 |  | Active | 45 | Active |  |
| N#Cc1cc(NC(=O)CN2C(=O)/C(=C/c3ccc(-c4ccc(Cl)cc4)o3)SC2=S)ccc1C(F)(F)F |  |  |  | > 250 |  |  | > 250 |  |  |
| O=C(CN1C(=O)/C(=C/c2ccc(-c3ccc(Cl)cc3)o2)SC1=S)NCc1ccc(C(F)(F)F)cc1 |  |  |  | 155 |  |  | 170 |  |  |
| O=C(CN1C(=O)/C(=C/c2ccc(-c3ccc(Cl)cc3)o2)SC1=S)NCc1ccc(F)cc1 |  |  |  | 150 |  |  | 165 |  |  |
